Experiments:
Mus musculus [1] = experiment: Antiinflammatory activity in Swiss Albino mouse assessed as inhibition of carrageenan-induced TNFalpha production in serum at 25 mg/kg, po administered 30 mins before carrageenan challenge after 30 mins by ELISA (reference value: 15.48 +/- 0.31 ng/ml); type: functional
Mus musculus [2] = experiment: Antiinflammatory activity in Swiss Albino mouse assessed as inhibition of carrageenan-induced paw edema at 25 mg/kg, po administered 30 mins before carrageenan challenge relative to vehicle-treated control; type: functional; design: scale not given: the % may be the effect or the level left
Outline: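 Male Swiss albino mice, 25–32 g, six per group, given drug in 1% CMC orally 30 min before subplantar right hind paw injection of carrageenan (1% w/v in 0.9% saline, 0.05 mL/mouse). […] Mean ± SEM, one-way ANOVA/Bonferroni.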

Mus musculus [3] = experiment: Antiinflammatory activity in Swiss Albino mouse assessed as inhibition of carrageenan-induced IL-6 production in serum at 25 mg/kg, po administered 30 mins before carrageenan challenge after 30 mins by ELISA (reference value: 23.8 +/- 2.5 ng/ml); type: functional
Mus musculus [4] = experiment: Analgesic activity in Swiss Albino mouse assessed as inhibition of acetic acid-induced writhing at 25 mg/kg, po administered 30 mins before to acetic acid challenge measured for 15 mins relative to vehicle-treated control; type: functional; design: scale not given: the % may be the effect or the level left
Outline: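 Male Swiss albino mice, 25–32 g, n=6/group, dosed by oral gavage (5 mL/kg) in 1% CMC; vehicle controls. Mice habituated 30 min in test cage. Writhing induced by 0.1 mL 1% acetic acid ip at 30 min post-dose. Abdominal contractions counted for 15 min from the 5th min after injection. % protection = (n−n0)/n × 100 using group mean writhes. Mean ± SEM, one-way ANOVA/Bonferroni.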

[5] = molecular target: T1, Prostaglandin G/H synthase 1 (Ovis aries, UniProt P05979); experiment: Inhibition of ovine COX1 using arachidonic acid as substrate assessed as conversion of PGH2 to PGF2alpha after 10 mins by EIA
T1 sequence (P05979 whole entry): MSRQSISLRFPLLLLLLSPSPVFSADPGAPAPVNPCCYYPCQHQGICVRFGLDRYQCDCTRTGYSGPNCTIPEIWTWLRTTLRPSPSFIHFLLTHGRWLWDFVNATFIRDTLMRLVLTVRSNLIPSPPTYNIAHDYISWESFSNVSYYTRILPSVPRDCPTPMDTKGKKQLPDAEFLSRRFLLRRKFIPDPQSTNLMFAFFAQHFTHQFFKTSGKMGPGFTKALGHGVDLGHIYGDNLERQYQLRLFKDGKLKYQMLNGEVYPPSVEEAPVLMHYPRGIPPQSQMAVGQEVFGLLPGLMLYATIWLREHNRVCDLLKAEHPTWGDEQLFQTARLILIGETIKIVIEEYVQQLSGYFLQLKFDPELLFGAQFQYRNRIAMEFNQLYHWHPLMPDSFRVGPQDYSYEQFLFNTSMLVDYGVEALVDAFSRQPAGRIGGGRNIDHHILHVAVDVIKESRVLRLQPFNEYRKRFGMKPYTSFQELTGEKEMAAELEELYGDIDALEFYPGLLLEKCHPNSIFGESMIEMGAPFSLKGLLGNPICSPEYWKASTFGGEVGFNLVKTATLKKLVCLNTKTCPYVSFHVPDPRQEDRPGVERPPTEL
Outline: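 Ovine COX-1 EIA kit: enzyme with heme and DMSO-dissolved sample in 0.1 M Tris-HCl pH 8, 5 mM EDTA, 2 mM phenol, preincubated 10 min at 37 °C; arachidonic acid added (final 100 µM), stopped after 2 min with HCl, SnCl2 reduction 5 min RT; PGF2α by EIA (18 h RT, Ellman's, 410 nm). IC50 versus untreated control incubations.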

Compound `NS(=O)(=O)c1ccc(Nc2ccc(Nc3ccccc3NC3=NNC(=O)C3)nn2)cc1` has an Activity (Mus musculus [1]) of 16.7 ng/mL, an Activity (Mus musculus [2]) of 15.4% and an Activity (Mus musculus [3]) of 21.43 ng/mL. It also gave an Activity (Mus musculus [4]) of 11.3%.
For `O=C1CC(Nc2ccccc2Nc2ccc(N3CCOCC3)nn2)=NN1`, the IC50 [5] was 2.86 µM, the Activity (Mus musculus [1]) was 7.2 ng/mL and the Activity (Mus musculus [2]) was 62.3%. For the same compound, the Activity (Mus musculus [3]) was 11.8 ng/mL and the Activity (Mus musculus [4]) was 63.7%.
`NC(=O)c1ccccc1Nc1ccc(Nc2ccccc2NC2=NNC(=O)C2)nn1` showed an Activity (Mus musculus [1]) of 12.5 ng/mL, an Activity (Mus musculus [2]) of 18.2% and an Activity (Mus musculus [3]) of 22.3 ng/mL. For the same compound, the Activity (Mus musculus [4]) was 13.2%.
Compound `O=C1CC(Nc2ccccc2Nc2ccc(Nc3ccccc3Cl)nn2)=NN1` has an IC50 [5] of 4.02 µM, an Activity (Mus musculus [1]) of 6.4 ng/mL and an Activity (Mus musculus [2]) of 54.3%. It also gave an Activity (Mus musculus [3]) of 10.65 ng/mL and an Activity (Mus musculus [4]) of 57.2%.
`O=C1CC(Nc2ccccc2Nc2ccc(Nc3cccc([N+](=O)[O-])c3)nn2)=NN1` gave an Activity (Mus musculus [1]) of 13.5 ng/mL, an Activity (Mus musculus [2]) of 5.4% and an Activity (Mus musculus [3]) of 18.3 ng/mL. It also gave an Activity (Mus musculus [4]) of 13.2%.
For `O=C([O-])Cc1ccccc1Nc1c(Cl)cccc1Cl.[Na+]` [DICLOFENAC SODIUM], the Activity (Mus musculus [1]) was 5.01 ng/mL, the Activity (Mus musculus [2]) was 61.5% and the Activity (Mus musculus [3]) was 7.6 ng/mL. For the same compound, the Activity (Mus musculus [4]) was 83.3%.
With `O=C1CC(Nc2ccccc2Nc2ccc(N3CCCCC3)nn2)=NN1` the IC50 [5] was 3.15 µM, the Activity (Mus musculus [1]) was 7.5 ng/mL and the Activity (Mus musculus [2]) was 59.4%. For the same compound, the Activity (Mus musculus [3]) was 16.5 ng/mL and the Activity (Mus musculus [4]) was 55.6%.
`O=C1CC(Nc2ccccc2Nc2ccc(Cl)nn2)=NN1` showed an Activity (Mus musculus [1]) of 13.2 ng/mL, an Activity (Mus musculus [2]) of 11.2% and an Activity (Mus musculus [3]) of 21.4 ng/mL. For the same compound, the Activity (Mus musculus [4]) was 33.4%.
For `O=C1CC(Nc2ccccc2Nc2ccc(Nc3ccc(Cl)cc3)nn2)=NN1`, the IC50 [5] was 4.46 µM, the Activity (Mus musculus [1]) was 7.12 ng/mL and the Activity (Mus musculus [2]) was 35.4%. For the same compound, the Activity (Mus musculus [3]) was 9.76 ng/mL and the Activity (Mus musculus [4]) was 68.3%.
`CN1CCN(c2ccc(Nc3ccccc3NC3=NNC(=O)C3)nn2)CC1` showed an Activity (Mus musculus [1]) of 9.34 ng/mL, an Activity (Mus musculus [2]) of 35.3% and an Activity (Mus musculus [3]) of 19.5 ng/mL. It also gave an Activity (Mus musculus [4]) of 41.2%.
`CCOc1ccc(Nc2ccccc2NC2=NNC(=O)C2)nn1` was tested, and the Activity (Mus musculus [1]) was 12.4 ng/mL, the Activity (Mus musculus [2]) was 10.2% and the Activity (Mus musculus [3]) was 22.4 ng/mL. It also gave an Activity (Mus musculus [4]) of 18.2%.
In the case of `NC(=O)c1ccccc1Oc1ccc(Nc2ccccc2NC2=NNC(=O)C2)nn1`, the Activity (Mus musculus [1]) is reported as 11.98 ng/mL, the Activity (Mus musculus [2]) is reported as 9.3% and the Activity (Mus musculus [3]) is reported as 22.6 ng/mL. For the same compound, the Activity (Mus musculus [4]) was 14.2%.
`O=C1CC(Nc2ccccc2Nc2ccc(Nc3ccccc3F)nn2)=NN1` gave an Activity (Mus musculus [1]) of 11.2 ng/mL, an Activity (Mus musculus [2]) of 11.2% and an Activity (Mus musculus [3]) of 17.3 ng/mL. It also gave an Activity (Mus musculus [4]) of 36.1%.
